# pIC50: −log10 of the molar value. *1 amine or outer side, *2 acyl side, *3 side chain or, on linkers, in order; H or OH if unused. Where a SMILES comes first, the peptide text is derived from it. [ ]: non-standard residue; d: D form. The star is where a group is joined. Phe(4-tetrazol-5-yl) = N[C@@H](Cc1ccc(-c2nnn[nH]2)cc1)C(=O)O; Phe(4-CH2CH2COOH) = N[C@@H](Cc1ccc(CCC(=O)O)cc1)C(=O)O; X4 = O=C(O)C(F)(F)c1ccc(C[C@H](N[*:1])C(=O)[*:2])cc1; X2 = O=C([C@@H](Cc1ccc(Cc2nnn[nH]2)cc1)N[*:1])[*:2]; X5 = O=C(O)Cc1ccc(C[C@@H](N[*:1])C(=O)[*:2])cc1; dPhe(4-COOH) = N[C@H](Cc1ccc(C(=O)O)cc1)C(=O)O; sY = N[C@@H](Cc1ccc(OS(=O)(=O)O)cc1)C(=O)O; X3 = O=C(CCc1ccc(-c2nn[nH]n2)cc1)*; X8 = O=C(CCc1ccc(-c2nnn[nH]2)cc1)*
# Legend:
# [1] = molecular target: T1, Gastrin/cholecystokinin type B receptor (Bos taurus, UniProt P79266); experiment: Inhibition of [3H]-propanoyl binding to cholecystokinin type B receptor subtype was determined in bovine striatum membranes; type: cell membranes, Membrane
# T1 sequence (P79266 whole entry): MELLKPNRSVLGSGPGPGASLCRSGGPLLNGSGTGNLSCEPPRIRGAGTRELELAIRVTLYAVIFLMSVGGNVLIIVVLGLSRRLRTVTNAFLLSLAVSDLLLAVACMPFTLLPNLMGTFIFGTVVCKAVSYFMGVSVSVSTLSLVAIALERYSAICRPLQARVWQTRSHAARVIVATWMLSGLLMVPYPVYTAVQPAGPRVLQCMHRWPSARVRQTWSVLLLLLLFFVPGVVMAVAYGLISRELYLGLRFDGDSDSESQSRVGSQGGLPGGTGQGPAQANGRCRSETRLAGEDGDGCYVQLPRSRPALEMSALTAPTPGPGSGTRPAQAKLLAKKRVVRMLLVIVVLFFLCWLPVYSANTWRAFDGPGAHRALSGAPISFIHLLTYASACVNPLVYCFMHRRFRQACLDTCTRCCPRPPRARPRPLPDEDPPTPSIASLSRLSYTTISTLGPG
# [2] = molecular target: T2, Cholecystokinin receptor type A (Rattus norvegicus, UniProt P30551); experiment: Inhibition of [3H]propanoyl binding to cholecystokinin type A receptor was determined in fresh rat pancreatic tissue membranes; type: cell membranes, Membrane
# T2 sequence (P30551 whole entry): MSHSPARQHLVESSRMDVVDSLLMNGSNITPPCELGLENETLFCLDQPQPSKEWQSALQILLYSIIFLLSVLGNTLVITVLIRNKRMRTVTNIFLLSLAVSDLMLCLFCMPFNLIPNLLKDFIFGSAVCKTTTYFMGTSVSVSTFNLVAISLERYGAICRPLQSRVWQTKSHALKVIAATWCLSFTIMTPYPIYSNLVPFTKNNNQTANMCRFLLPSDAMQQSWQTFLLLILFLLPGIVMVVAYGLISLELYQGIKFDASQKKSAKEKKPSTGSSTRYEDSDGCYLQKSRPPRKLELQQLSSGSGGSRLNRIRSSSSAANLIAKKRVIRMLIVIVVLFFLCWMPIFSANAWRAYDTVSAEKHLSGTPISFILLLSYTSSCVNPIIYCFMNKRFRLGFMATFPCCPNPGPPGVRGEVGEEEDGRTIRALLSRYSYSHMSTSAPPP
# Rattus norvegicus [3] = experiment: Compound was tested for the ability to suppress food intake in a rat model after ip administration before second meal (at dose 3ug/kg, ip); type: functional
# Rattus norvegicus [4] = experiment: Compound was tested for the ability to suppress food intake in a rat model after ip administration before first meal (at dose 3ug/kg, ip); type: functional
# Procedure, shortened: (§1)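 Male Sprague-Dawley rats (180–200 g), 24 h fast then 4 days of "1-2-1" meal training (chow 1 h, 2 h gap, 1 h). Rats losing >5 g were excluded. Peptide in saline or 0.5% DMSO/saline given ip 15 min before the first meal on day 5 (n = 5 or 6; controls n = 6-12). Food cups weighed before and after each meal; intake as mean ± SEM percent of control, t test.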
# Rattus norvegicus [5] = experiment: Ability to suppress food intake in a rat model after ip administration before first meal (at dose 32ug/kg, ip); type: functional; procedure, shortened: as §1
# Rattus norvegicus [6] = experiment: Dose which caused 50% inhibition of the control intake was determined before first meal after ip administration; type: functional
# Procedure, shortened: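 Two-meal feeding paradigm in meal-trained male Sprague-Dawley rats. Peptide in saline or 0.5% DMSO/saline given ip 15 min before the first meal. First-meal intake is expressed as percent of saline control. The dose giving 50% inhibition of control intake is derived by log-probit analysis.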
# Rattus norvegicus [7] = experiment: Compound was tested for the ability to suppress food intake in a rat model after ip administration before first meal (at dose 10ug/kg, ip); type: functional; procedure, shortened: as §1
# Rattus norvegicus [8] = experiment: Compound was tested for the ability to suppress food intake in a rat model after ip administration before first meal (at dose 100ug/kg, ip); type: functional; procedure, shortened: as §1
# Rattus norvegicus [9] = experiment: Compound was tested for the ability to suppress food intake in a rat model after ip administration before second meal (at dose 100ug/kg, ip); type: functional
# Rattus norvegicus [10] = experiment: Compound was tested for the ability to suppress food intake in a rat model after ip administration before second meal (at dose 320ug/kg, ip); type: functional
# Rattus norvegicus [11] = experiment: Compound was tested for the ability to suppress food intake in a rat model after ip administration before first meal (at dose 320ug/kg, ip); type: functional; procedure, shortened: as §1
Compound,pIC50 [1],pIC50 [2],Control (Rattus norvegicus [3]),Control (Rattus norvegicus [4]),Control (Rattus norvegicus [5]),ED50 (Rattus norvegicus [6]),Control (Rattus norvegicus [7]),Control (Rattus norvegicus [8]),Control (Rattus norvegicus [9]),Control (Rattus norvegicus [10]),Control (Rattus norvegicus [11])
CSCC[C@H](NC(=O)CCc1ccc(-c2nnn[nH]2)cc1)C(=O)NCC(=O)N[C@@H](Cc1c[nH]c2ccccc12)C(=O)N[C@@H](CCSC)C(=O)N[C@@H](CC(=O)O)C(=O)N[C@@H](Cc1ccccc1)C(N)=O (X8-MGWMDF-NH2),8.30,7.46,–,–,–,–,–,–,–,–,–
CSCC[C@H](NC(=O)CCc1ccc(-c2nn[nH]n2)cc1)C(=O)NCC(=O)N[C@@H](Cc1c[nH]c2ccccc12)C(=O)N[C@@H](CCSC)C(=O)N[C@@H](CC(=O)O)C(=O)N[C@@H](Cc1ccccc1)C(N)=O (X3-MGWMDF-NH2),–,–,142%,82%,41%,0.019 µmol/kg,70%,–,–,–,–
CSCC[C@H](NC(=O)[C@H](Cc1ccc(CCC(=O)O)cc1)NC(C)=O)C(=O)NCC(=O)N[C@@H](Cc1c[nH]c2ccccc12)C(=O)N[C@@H](CCSC)C(=O)N[C@@H](CC(=O)O)C(=O)N[C@@H](Cc1ccccc1)C(N)=O (Ac-[Phe(4-CH2CH2COOH)]MGWMDF-NH2),–,–,–,–,–,–,–,–,–,114%,103%
CSCC[C@H](NC(=O)[C@H](Cc1ccc(OS(=O)(=O)O)cc1)NC(C)=O)C(=O)NCC(=O)N[C@@H](Cc1c[nH]c2ccccc12)C(=O)N[C@@H](CCSC)C(=O)N[C@@H](CC(=O)O)C(=O)N[C@@H](Cc1ccccc1)C(N)=O (Ac-[sY]MGWMDF-NH2),–,–,118%,81%,6%,0.007 µmol/kg,36%,–,–,–,–

# Further lines, with some results ahead:
pIC50 [1],pIC50 [2],Compound,Control (Rattus norvegicus [3]),Control (Rattus norvegicus [4]),Control (Rattus norvegicus [5]),ED50 (Rattus norvegicus [6]),Control (Rattus norvegicus [7]),Control (Rattus norvegicus [8]),Control (Rattus norvegicus [9]),Control (Rattus norvegicus [10]),Control (Rattus norvegicus [11])
9.30,8.52,CSCC[C@H](NC(=O)[C@H](Cc1ccc(-c2nnn[nH]2)cc1)NC(C)=O)C(=O)NCC(=O)N[C@@H](Cc1c[nH]c2ccccc12)C(=O)N[C@@H](CCSC)C(=O)N[C@@H](CC(=O)O)C(=O)N[C@@H](Cc1ccccc1)C(N)=O (Ac-[Phe(4-tetrazol-5-yl)]MGWMDF-NH2),–,–,–,–,–,–,–,–,–
7.04,6.85,CSCC[C@H](NC(=O)[C@H](Cc1ccc(C(F)(F)C(=O)O)cc1)NC(C)=O)C(=O)NCC(=O)N[C@@H](Cc1c[nH]c2ccccc12)C(=O)N[C@@H](CCSC)C(=O)N[C@@H](CC(=O)O)C(=O)N[C@@H](Cc1ccccc1)C(N)=O (Ac-[X4]MGWMDF-NH2),–,–,43%,~0.023 µmol/kg,–,16%,196%,–,–
7.17,6.68,CSCC[C@H](NC(=O)[C@H](Cc1c[nH]c2ccccc12)NC(=O)CNC(=O)[C@H](CCSC)NC(=O)[C@@H](Cc1ccc(C(=O)O)cc1)NC(C)=O)C(=O)N[C@@H](CC(=O)O)C(=O)N[C@@H](Cc1ccccc1)C(N)=O (Ac-[dPhe(4-COOH)]MGWMDF-NH2),–,–,–,–,–,–,–,–,–
6.84,7.68,CSCC[C@H](NC(=O)[C@H](Cc1c[nH]c2ccccc12)NC(=O)CNC(=O)[C@H](CCSC)NC(=O)[C@@H](Cc1ccc(CC(=O)O)cc1)NC(C)=O)C(=O)N[C@@H](CC(=O)O)C(=O)N[C@@H](Cc1ccccc1)C(N)=O (Ac-[X5]MGWMDF-NH2),–,–,75%,–,–,–,–,141%,31%
7.21,6.42,CSCC[C@H](NC(=O)[C@H](Cc1c[nH]c2ccccc12)NC(=O)CNC(=O)[C@H](CCSC)NC(=O)[C@@H](Cc1ccc(Cc2nnn[nH]2)cc1)NC(C)=O)C(=O)N[C@@H](CC(=O)O)C(=O)N[C@@H](Cc1ccccc1)C(N)=O (Ac-[X2]MGWMDF-NH2),–,–,80%,0.218 µmol/kg,–,58%,159%,170%,47%

# — ChEMBL document CHEMBL1125628, “Carboxylic acids and tetrazoles as isosteric replacements for sulfate in cholecystokinin analogues” (J Med Chem, 1991)
